In ChEMBL document CHEMBL1123165, “A quantitative structure-activity relationship and molecular graphics analysis of hydrophobic effects in the interactions of inhibitors with alcohol dehydrogenase” (J Med Chem, 1986):

Columns and labels:
[1] = Partition coefficient (logP); format: physicochemical; settings: octanol/water
Alcohol dehydrogenase = Alcohol dehydrogenase (Equus caballus, UniProt P00327+P00328); assay: Inhibitory activity against horse liver alcohol dehydrogenase (ADH)
Outline: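 Horse liver ADH crystalline suspension, pelleted (12000g, 3 min) to remove ethanol, redissolved in 0.1 M potassium phosphate pH 7.0, diluted 1:10; 0.004 unit per assay. Reaction started with 5 or 10 mM ethanol, NADH read at 340 nm.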

Row | Structure (SMILES) | logP [1] | Log 1/Ki (Alcohol dehydrogenase)
1 | NC(=O)C(Br)Br | 0.18 | 2.49
2 | O=CNCc1ccc(O)cc1 |  | 5.75
3 | NC(=O)Cc1ccc(Br)cc1 | 1.31 | 4.7
4 | COc1ccc(CC(N)=O)cc1 | 0.43 | 4.15
5 | CCCCCOc1ccc(CC(N)=O)cc1 | 2.58 | 5.92
6 | CC(C)(C)C(N)=O [PIVALAMIDE] | 0.15 | 2.46
7 | O=CNCc1ccc(OCc2ccccc2)cc1 |  | 7.82
8 | CC(C)Oc1ccc(CC(N)=O)cc1 | 1.3 | 4.1
9 | c1cn[nH]c1 [PYRAZOLE] | 0.26 | 5.73
10 | NC(=O)Cc1ccc(OCc2ccccc2)cc1 | 2.11 | 5.7
11 | CCCOc1ccc(CC(N)=O)cc1 | 1.5 | 4.6
12 | NC(=O)C(F)F | -0.76 | 1.12
13 | NC(=O)C(Cl)(Cl)Cl | 0.79 | 2.07
14 | CCCc1cn[nH]c1 | 1.96 | 7.65
15 | C=CC(N)=O [ACRYLAMIDE] | -1.01 | 2.11
16 | NC(=O)CI [IODOACETAMIDE] | 0.15 | 2.72
17 | NC(=O)C(F)(F)F [TRIFLUOROACETAMIDE] | -0.11 | 1.33
18 | CCCCOc1ccc(CC(N)=O)cc1 | 2.04 | 5.15
19 | C/C=C(\C)C(N)=O | -0.21 | 3.15
20 | NC(=O)CF [MONOFLUOROACETAMIDE] | -1.03 | 1.41

Row | Structure (SMILES) | logP [1] | Log 1/Ki (Alcohol dehydrogenase)
21 | CCOc1ccc(CC(N)=O)cc1 | 0.83 | 4.1
22 | CCCCCOc1ccc(CNC=O)cc1 |  | 7.52
23 | NC(=O)Cc1ccc(I)cc1 | 1.57 | 5.1
24 | NC(=O)C(Cl)Cl | -0.03 | 2.19
25 | Cc1cn[nH]c1 [FOMEPIZOLE] | 0.96 | 6.85
26 | NC(=O)Cc1ccc(Cl)cc1 | 1.16 | 4.7
27 | CCCCOc1ccc(CNC=O)cc1 |  | 7.4
28 | C/C=C/C(N)=O | -0.51 | 2.89
29 | NC(=O)CBr |  | 2.24
30 | NC(=O)Cc1ccc(OCc2ccc(Br)cc2)cc1 | 2.97 | 5.7
31 | NC(=O)Cc1ccc(F)cc1 | 0.59 | 4.19
32 | C=C(C)C(N)=O | -0.71 | 3.02
33 | CCCCCc1cn[nH]c1 | 2.96 | 8.6
34 | CCCCCCc1cn[nH]c1 | 3.46 | 8.88
35 | CC(C)CCOc1ccc(CC(N)=O)cc1 | 2.38 | 5.22
36 | CC(C)C(N)=O [ISOBUTYRAMIDE] | -0.39 | 3.77
37 | CCC(CC)C(N)=O | 0.53 | 3.41
38 | CCCCCCc1ccc(CNC=O)cc1 |  | 7.58
39 | NC(=O)Cc1ccc(OCC2CCCCC2)cc1 | 3.42 | 6
40 | NC(=O)CCl | -0.59 | 2.12
